Measured values as given in BindingDB's records for doi:10.1021/np2003066 (The University of Montana, 2011).

The molecules below were run against Interleukin-1 beta (Homo sapiens, UniProt P01584) (assay: Induction of IL-1 beta production in LPS-induced human THP-1 cells by ELISA).
Method in brief: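 THP-1 cells were differentiated with PMA (1 μg/mL) for 24 h, scraped, pelleted and resuspended at 1.0 × 10^6 cells/mL. They were exposed together to test inhibitor, LPS [20 ng/mL] and TiO2 nanowires (100 μg/ml) for 24 h at 37 °C in a CO2 incubator. IL-1β released was measured by DuoSet ELISA, and IC50 was derived from the post-exposure IL-1β levels.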

Chain of Interleukin-1 beta (P01584 117-269 limits assumed): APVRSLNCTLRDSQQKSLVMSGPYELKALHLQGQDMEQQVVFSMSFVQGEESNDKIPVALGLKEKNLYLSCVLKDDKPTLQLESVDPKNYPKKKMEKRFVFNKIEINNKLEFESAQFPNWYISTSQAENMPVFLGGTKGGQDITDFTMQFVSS

| Compound | IC50 [µM] |
| --- | --- |
| CC(=O)N[C@@H](Cc1ccc(O)cc1)C(=O)N[C@H](C(=O)N[C@@H](C)C(=O)N[C@H](C=O)CC(=O)O)C(C)C | 2 |
| C=C1[C@@]2(C)C[C@H]3[C@]4(C)CCC(=O)C(C)(C)[C@H]4CC[C@]3(C)[C@]1(C(=O)OC)C(=O)[C@@](C)(O)C2=O | 15.5 |
| C=C1[C@@]2(C)C[C@H]3[C@]4(C)CC[C@@H](O)C(C)(C)[C@H]4CC[C@]3(C)[C@]1(C(=O)OC)C(=O)[C@@](C)(O)C2=O | 2.7 |
| C=C1[C@@]2(C)C[C@@H]3[C@](C)(CC=C4C(C)(C)OC(=O)CC[C@]43C)[C@]1(C(=O)OC)C(=O)[C@@](C)(O)C2=O | 3.7 |
| C=C1[C@@]2(C)C[C@H]3[C@]4(C)CCC(=O)OC(C)(C)[C@@H]4CC[C@]3(C)[C@]1(C(=O)OC)C(=O)[C@@](C)(O)C2=O | 34.3 |
| C=C(C)C1=CC[C@@]2(C)[C@@H](C[C@]3(C)C(=C)[C@@]2(C(=O)OC)C(=O)[C@@](C)(O)C3=O)[C@]1(C)CCC(=O)O | 37.8 |
| C=C1[C@@]2(C)C[C@H]3C(C)=C4CC(=O)OC(C)(C)C4=CC[C@]3(C)[C@]1(C(=O)OC)C(=O)[C@@](C)(O)C2=O [BERKELEYDIONE] | 4.4 |
